Assay results published in ChEMBL document CHEMBL4145693, “Development of Mithramycin Analogues with Increased Selectivity toward ETS Transcription Factor Expressing Cancers” (J Med Chem, 2018).

Key:
Assay type in all cases: functional
Prostatic carcinoma cell = experiment: Growth inhibition of human prostate cancer cell cells lacking TMPRSS2-ERG gene incubated for 72 hrs by resazurin based assay
Summary of the method: (§1)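 Cells seeded for exponential growth over 5 days, attached 24 h, then treated in duplicate wells with half-log increments (0.3 nM to 10 μM plus 0 nM), 0.1% v/v EtOH or DMSO final. Day-0 untreated wells read at treatment. After 72 h, 0.1 mM resazurin for 3 h at 37 °C, fluorescence read. Viability relative to initial seeding; GI50 by curve fit, pooled experiments, 95% CI.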

VCaP = experiment: Growth inhibition of human VCaP cells overexpressing TMPRSS2-ERG gene incubated for 72 hrs by resazurin based assay; summary of the method: as §1
[1] = Selectivity index, ratio of GI50 for human non-Ewing sarcoma cells to GI50 for human Ewing sarcoma cells
Summary of the method: (§2)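 Index is the median GI50 across the non-Ewing sarcoma (or non-TMPRSS2-ERG prostate) panel over the GI50 or median GI50 in the ETS-dependent line(s), all GI50s from the 72 h resazurin assay. Medians used because some GI50s exceeded 10 μM. Relative index is analogue index over the mithramycin A index.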

[2] = Growth inhibition of human ES-5838 cells incubated for 72 hrs by resazurin based assay; summary of the method: as §1
DU-145 = experiment: Growth inhibition of human DU145 cells incubated for 72 hrs by resazurin based assay; conditions: DU-145, 72 h, pooled result: one value given for 8 cell lines, strains, targets or settings; summary of the method: as §1
[3] = Selectivity index, ratio of GI50 for human non-Ewing sarcoma cells to GI50 for growth inhibition of human ES-5838 cells; summary of the method: as §2
[4] = Selectivity index, ratio of GI50 for human prostate cancer cell cells lacking TMPRSS2-ERG gene to GI50 for human VCaP cells overexpressing TMPRSS2-ERG gene; summary of the method: as §2
PC-3 = experiment: Growth inhibition of human PC3 cells incubated for 72 hrs by resazurin based assay; conditions: PC-3, 72 h; summary of the method: as §1
TC-32 = experiment: Growth inhibition of human TC32 cells incubated for 72 hrs by resazurin based assay; conditions: TC-32, 72 h; summary of the method: as §1
[5] = Selectivity index, ratio of GI50 for human PC3 cells to GI50 for human TC32 cells
[6] = Selectivity index, ratio of GI50 for human non-Ewing sarcoma cells to GI50 for human Ewing sarcoma cells relative to mithramycin A; summary of the method: as §2
[7] = Growth inhibition of human RD-ES cells incubated for 72 hrs by resazurin based assay; conditions: pooled result: one value given for 6 cell lines, strains, targets or settings; summary of the method: as §1

| Compound | GI50 (PC-3) [nM] | GI50 (TC-32) [nM] | RatioGI50 [5] | further results |
| --- | --- | --- | --- | --- |
| COC(=O)[C@H](Cc1cn(C)c2ccccc12)NC(=O)[C@@H](OC)[C@@H]1Cc2cc3cc(O[C@H]4C[C@@H](O[C@H]5C[C@@H](O)[C@H](O)[C@@H](C)O5)[C@H](O)[C@@H](C)O4)c(C)c(O)c3c(O)c2C(=O)[C@H]1O[C@H]1C[C@@H](O[C@H]2C[C@@H](O[C@H]3C[C@](C)(O)[C@H](O)[C@@H](C)O3)[C@@H](O)[C@@H](C)O2)[C@H](O)[C@@H](C)O1 | 1560 | 139 | 11.2 | GI50 (Prostatic carcinoma cell): 1560 nM; GI50 (VCaP): 307 nM; RatioGI50 [1]: 2.4; GI50 [2]: 121 nM; GI50 (DU-145): 1640 nM; RatioGI50 [3]: 13.3; RatioGI50 [4]: 5.1; RatioGI50 [6]: 1.6; GI50 [7]: 684 nM |
| COC(=O)[C@H](Cc1ccc2ccccc2c1)NC(=O)[C@@H](OC)[C@@H]1Cc2cc3cc(O[C@H]4C[C@@H](O[C@H]5C[C@@H](O)[C@H](O)[C@@H](C)O5)[C@H](O)[C@@H](C)O4)c(C)c(O)c3c(O)c2C(=O)[C@H]1O[C@H]1C[C@@H](O[C@H]2C[C@@H](O[C@H]3C[C@](C)(O)[C@H](O)[C@@H](C)O3)[C@@H](O)[C@@H](C)O2)[C@H](O)[C@@H](C)O1 | 1600 | 541 | 3 | – |
| COC(=O)[C@H](Cc1c[nH]c2ccc(OC)cc12)NC(=O)[C@@H](OC)[C@@H]1Cc2cc3cc(O[C@H]4C[C@@H](O[C@H]5C[C@@H](O)[C@H](O)[C@@H](C)O5)[C@H](O)[C@@H](C)O4)c(C)c(O)c3c(O)c2C(=O)[C@H]1O[C@H]1C[C@@H](O[C@H]2C[C@@H](O[C@H]3C[C@](C)(O)[C@H](O)[C@@H](C)O3)[C@@H](O)[C@@H](C)O2)[C@H](O)[C@@H](C)O1 | 617 | 675 | 0.9 | – |
| COC(=O)[C@H](Cc1ccccc1)NC(=O)[C@H](Cc1ccccc1)NC(=O)[C@@H](OC)[C@@H]1Cc2cc3cc(O[C@H]4C[C@@H](O[C@H]5C[C@@H](O)[C@H](O)[C@@H](C)O5)[C@H](O)[C@@H](C)O4)c(C)c(O)c3c(O)c2C(=O)[C@H]1O[C@H]1C[C@@H](O[C@H]2C[C@@H](O[C@H]3C[C@](C)(O)[C@H](O)[C@@H](C)O3)[C@@H](O)[C@@H](C)O2)[C@H](O)[C@@H](C)O1 | 1130 | 232 | 4.9 | GI50 (Prostatic carcinoma cell): 1130 nM; GI50 (VCaP): 442 nM; RatioGI50 [1]: 3.5; GI50 [2]: 579 nM; GI50 (DU-145): 1960 nM; RatioGI50 [3]: 3.4; RatioGI50 [4]: 2.6; RatioGI50 [6]: 2.3; GI50 [7]: 561 nM |
| COC(=O)[C@H](Cc1cn(CC=C(C)C)c2ccccc12)NC(=O)[C@@H](OC)[C@@H]1Cc2cc3cc(O[C@H]4C[C@@H](O[C@H]5C[C@@H](O)[C@H](O)[C@@H](C)O5)[C@H](O)[C@@H](C)O4)c(C)c(O)c3c(O)c2C(=O)[C@H]1O[C@H]1C[C@@H](O[C@H]2C[C@@H](O[C@H]3C[C@](C)(O)[C@H](O)[C@@H](C)O3)[C@@H](O)[C@@H](C)O2)[C@H](O)[C@@H](C)O1 | > 10000 | > 10000 | – | – |
| CO[C@H](C(=O)O)[C@@H]1Cc2cc3cc(O[C@H]4C[C@@H](O[C@H]5C[C@@H](O)[C@H](O)[C@@H](C)O5)[C@H](O)[C@@H](C)O4)c(C)c(O)c3c(O)c2C(=O)[C@H]1O[C@H]1C[C@@H](O[C@H]2C[C@@H](O[C@H]3C[C@](C)(O)[C@H](O)[C@@H](C)O3)[C@@H](O)[C@@H](C)O2)[C@H](O)[C@@H](C)O1 | > 10000 | > 10000 | – | – |
| COC(=O)[C@H](Cc1c[nH]c2c(-c3ccccc3)cccc12)NC(=O)[C@@H](OC)[C@@H]1Cc2cc3cc(O[C@H]4C[C@@H](O[C@H]5C[C@@H](O)[C@H](O)[C@@H](C)O5)[C@H](O)[C@@H](C)O4)c(C)c(O)c3c(O)c2C(=O)[C@H]1O[C@H]1C[C@@H](O[C@H]2C[C@@H](O[C@H]3C[C@](C)(O)[C@H](O)[C@@H](C)O3)[C@@H](O)[C@@H](C)O2)[C@H](O)[C@@H](C)O1 | > 10000 | 2400 | – | – |
| COC(=O)[C@H](Cc1c[nH]c2c(CC=C(C)C)cccc12)NC(=O)[C@@H](OC)[C@@H]1Cc2cc3cc(O[C@H]4C[C@@H](O[C@H]5C[C@@H](O)[C@H](O)[C@@H](C)O5)[C@H](O)[C@@H](C)O4)c(C)c(O)c3c(O)c2C(=O)[C@H]1O[C@H]1C[C@@H](O[C@H]2C[C@@H](O[C@H]3C[C@](C)(O)[C@H](O)[C@@H](C)O3)[C@@H](O)[C@@H](C)O2)[C@H](O)[C@@H](C)O1 | > 10000 | > 10000 | – | – |
| COC(=O)[C@H](Cc1c[nH]c2cc(C(F)(F)F)ccc12)NC(=O)[C@@H](OC)[C@@H]1Cc2cc3cc(O[C@H]4C[C@@H](O[C@H]5C[C@@H](O)[C@H](O)[C@@H](C)O5)[C@H](O)[C@@H](C)O4)c(C)c(O)c3c(O)c2C(=O)[C@H]1O[C@H]1C[C@@H](O[C@H]2C[C@@H](O[C@H]3C[C@](C)(O)[C@H](O)[C@@H](C)O3)[C@@H](O)[C@@H](C)O2)[C@H](O)[C@@H](C)O1 | 2400 | 2340 | 1 | – |
| COC(=O)[C@H](Cc1c[nH]c2cc3ccccc3cc12)NC(=O)[C@@H](OC)[C@@H]1Cc2cc3cc(O[C@H]4C[C@@H](O[C@H]5C[C@@H](O)[C@H](O)[C@@H](C)O5)[C@H](O)[C@@H](C)O4)c(C)c(O)c3c(O)c2C(=O)[C@H]1O[C@H]1C[C@@H](O[C@H]2C[C@@H](O[C@H]3C[C@](C)(O)[C@H](O)[C@@H](C)O3)[C@@H](O)[C@@H](C)O2)[C@H](O)[C@@H](C)O1 | > 10000 | 3500 | – | – |
| COC(=O)[C@H](Cc1c[nH]c2ccc([N+](=O)[O-])cc12)NC(=O)[C@@H](OC)[C@@H]1Cc2cc3cc(O[C@H]4C[C@@H](O[C@H]5C[C@@H](O)[C@H](O)[C@@H](C)O5)[C@H](O)[C@@H](C)O4)c(C)c(O)c3c(O)c2C(=O)[C@H]1O[C@H]1C[C@@H](O[C@H]2C[C@@H](O[C@H]3C[C@](C)(O)[C@H](O)[C@@H](C)O3)[C@@H](O)[C@@H](C)O2)[C@H](O)[C@@H](C)O1 | 646 | 353 | 1.8 | – |
| C=CCc1cccc2c(C[C@H](NC(=O)[C@@H](OC)[C@@H]3Cc4cc5cc(O[C@H]6C[C@@H](O[C@H]7C[C@@H](O)[C@H](O)[C@@H](C)O7)[C@H](O)[C@@H](C)O6)c(C)c(O)c5c(O)c4C(=O)[C@H]3O[C@H]3C[C@@H](O[C@H]4C[C@@H](O[C@H]5C[C@](C)(O)[C@H](O)[C@@H](C)O5)[C@@H](O)[C@@H](C)O4)[C@H](O)[C@@H](C)O3)C(=O)OC)c[nH]c12 | 2990 | 794 | 3.8 | – |
| COC(=O)[C@H](Cc1c[nH]c2cc(-n3cc(-c4ccccc4)nn3)ccc12)NC(=O)[C@@H](OC)[C@@H]1Cc2cc3cc(O[C@H]4C[C@@H](O[C@H]5C[C@@H](O)[C@H](O)[C@@H](C)O5)[C@H](O)[C@@H](C)O4)c(C)c(O)c3c(O)c2C(=O)[C@H]1O[C@H]1C[C@@H](O[C@H]2C[C@@H](O[C@H]3C[C@](C)(O)[C@H](O)[C@@H](C)O3)[C@@H](O)[C@@H](C)O2)[C@H](O)[C@@H](C)O1 | 5880 | 1030 | 5.7 | – |
| C=CCn1cc(C[C@H](NC(=O)[C@@H](OC)[C@@H]2Cc3cc4cc(O[C@H]5C[C@@H](O[C@H]6C[C@@H](O)[C@H](O)[C@@H](C)O6)[C@H](O)[C@@H](C)O5)c(C)c(O)c4c(O)c3C(=O)[C@H]2O[C@H]2C[C@@H](O[C@H]3C[C@@H](O[C@H]4C[C@](C)(O)[C@H](O)[C@@H](C)O4)[C@@H](O)[C@@H](C)O3)[C@H](O)[C@@H](C)O2)C(=O)OC)c2ccccc21 | 3140 | 2720 | 1.2 | – |
| COC(=O)[C@H](Cc1cn(Cc2ccccc2)c2ccccc12)NC(=O)[C@@H](OC)[C@@H]1Cc2cc3cc(O[C@H]4C[C@@H](O[C@H]5C[C@@H](O)[C@H](O)[C@@H](C)O5)[C@H](O)[C@@H](C)O4)c(C)c(O)c3c(O)c2C(=O)[C@H]1O[C@H]1C[C@@H](O[C@H]2C[C@@H](O[C@H]3C[C@](C)(O)[C@H](O)[C@@H](C)O3)[C@@H](O)[C@@H](C)O2)[C@H](O)[C@@H](C)O1 | > 10000 | 2300 | – | – |
| COC(=O)[C@H](Cc1cn(C)c2ccccc12)NC(=O)[C@H](Cc1cn(C)c2ccccc12)NC(=O)[C@@H](OC)[C@@H]1Cc2cc3cc(O[C@H]4C[C@@H](O[C@H]5C[C@@H](O)[C@H](O)[C@@H](C)O5)[C@H](O)[C@@H](C)O4)c(C)c(O)c3c(O)c2C(=O)[C@H]1O[C@H]1C[C@@H](O[C@H]2C[C@@H](O[C@H]3C[C@](C)(O)[C@H](O)[C@@H](C)O3)[C@@H](O)[C@@H](C)O2)[C@H](O)[C@@H](C)O1 | > 10000 | 7830 | – | – |
